Compound activity: PubChem, Broad Institute
This is a sample that favours compounds with a hit; in the whole collection about 3.5% have one here.
PglD inh: inhibitors of Campylobacter jejuni PglD acetyltransferase; purified PglD enzyme, DTNB colorimetric CoA detection; inhibition, % at 12.5 µM; 0.098% of 360,000 active; AID 602405; in the data active means inhibition above about 16%, passing the limit was not always enough; inconclusive means no clear call, values can overlap the other calls
Ecoli rRNA inh: inhibits bacterial ribosomal RNA function over humanized ribosomes; AID 720706; 1.6% of 350,000 active; E. coli WT GFP vs humanized-ribosome RFP mutants, fluorescence, 24 h; stronger effect = lower value; DMSO median 0, no signal -100; GFP signal change (wild-type ribosome), % (no concentration beside the values);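 active means significant combined selectivity score with lowered wild-type GFP, culture density cut under 30%, mutant RFP and density less affected; inactive means any of these conditions unmet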
HIV Env fusion: inhibitors of HIV Env-mediated cell fusion; inhibition, % at 12.3 µM; 1.1% of 360,000 active; HeLa-JRFL Env/CEM21 cell fusion, luciferase; AID 651610;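 active means mean replicate inhibition score of at least 50 and every replicate individually at or above 50; inconclusive means only one of the two criteria met; inactive means mean below 50 and not all replicates reaching 50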
DENV2 CPE: protects cells from dengue virus 2 cytopathic effect. DENV2-infected cells, cytopathic effect rescue, plate reader. CPE inhibition, % at 9.99 µM. 1.7% of 350,000 active; in the data active means CPE inhibition above about 20%, passing the limit was not always enough; inconclusive means no clear call, values can overlap the other calls; tested in BHK-21 cells
FN deposit inh: fibronectin deposition inhibition; AH1F fibroblasts, Alexa488-fibronectin deposition fluorescence, overnight; inhibition, % at 12.6 µM; 0.086% of 350,000 active; AID 743247;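 active means mean inhibition across replicates of 30% or more, regardless of how many single replicates reach that level; inconclusive means mean under 30% yet at least half of replicates reach 30%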
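Measured by – fluorescence 485/525 nm · System – AH1F fibroblast monolayer, labelled fibronectin deposition · Amount – 10000 cells per well · Buffer or medium – serum-reduced DMEM (2% serum) · Doses – single dose, pinned · Also added – fluorescent fibronectin at 24 nM final · Schedule – 1 h cell attachment, overnight exposure to compound and label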
PGC1a acetyl inh: lowers PGC1a acetylation signal in U2OS cells; AlphaScreen anti-acetyl-lysine; with virally co-expressed GCN5 acetyltransferase; inhibition, % at 15.6 µM; 0.17% of 350,000 active;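 active means every replicate shows inhibition of at least 40%; inconclusive means mean inhibition at least 40% but some replicate below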
AID977621: growth inhibition of wild-type GFP E. coli, dose response, H69 mutant RFP, cherry-pick; shares compounds with Ecoli rRNA inh; E. coli wild-type GFP strain growth, fluorescence, 24 h; activity change, negative = inhibition at 50 µM; 1,900 tested, under 10 active; AID 977621;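 active means Wild-type ribosome reporter drop at least double the humanized mutant ribosome reporter drop, growth loss under a set limit; inconclusive means no clear call, values can overlap the other calls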;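 further: wild-type GFP and H69 mutant RFP strains grown together 50/50 in each well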
AID977628: E. coli growth inhibition, wild-type GFP versus h24 humanized RFP strain, dose response, h24 mutant RFP vs wild-type GFP, cherry-pick; shares compounds with Ecoli rRNA inh; E. coli WT GFP strain growth, fluorescence, 24 h; activity change, negative = inhibition at 50 µM; 1,900 tested, under 10 active; AID 977628;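 active means compound lowering the normal-ribosome reporter at least twice as much as the humanized-ribosome reporter, growth loss under a set limit; inconclusive means no clear call, values can overlap the other calls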;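 further: wild-type GFP and h24 humanized RFP strains co-cultured 1 to 1 per well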
Each line names hits and unclear results; the compound was inactive in the other large screens (follow-up assays come after a bar, where shown).

O=C(Cc1ccccn1)N1CCCCN2[C@H](CO)[C@H](c3ccc(-c4ccc(F)cc4)cc3)[C@H]2C1	none (no result: HIV Env fusion, FN deposit inh)
N#Cc1ccc(-c2ccc([C@H]3[C@H]4CN(C(=O)Cc5ccccc5)CCCCN4[C@H]3CO)cc2)cc1	none (no result: HIV Env fusion, FN deposit inh)
COc1ccc(C2CN(C)CC2C(=O)c2ccc(C)cc2)cc1Cl (stereo not drawn)	Ecoli rRNA inh -27.8 (no result: PglD inh, FN deposit inh, PGC1a acetyl inh) | AID977621 inconclusive | AID977628 inconclusive
Cc1c(-c2cccc(Cl)c2)nc2ccccc2c1C(=O)N1CCC2(CC1)OCCO2	Ecoli rRNA inh -23.1 (no result: FN deposit inh, PGC1a acetyl inh) | AID977628 inconclusive
Nc1c(C(=O)NCCN2CCOCC2)c2nc3ccccc3nc2n1Cc1ccccc1	Ecoli rRNA inh -35.8 | AID977628 inconclusive
N#Cc1cccc(-c2ccc([C@H]3[C@H](CO)N4CCCCN(C(=O)Cc5ccncc5)C[C@@H]34)cc2)c1	none (no result: HIV Env fusion, FN deposit inh)
Cc1nc2ccc(Br)cc2c(=O)n1-c1ccc([N+](=O)[O-])c(C(F)(F)F)c1	Ecoli rRNA inh -19.3 | AID977621 inactive | AID977628 inactive
CN1CCC(c2c[nH]c3ccccc23)C1 (stereo not drawn)	Ecoli rRNA inh -22.6 (no result: PglD inh, PGC1a acetyl inh) | AID977621 inactive | AID977628 inconclusive
c1ccc(Nc2ccc3ccccc3c2)cc1	Ecoli rRNA inh -24.3, DENV2 CPE inconclusive (no result: HIV Env fusion, FN deposit inh) | AID977621 inactive | AID977628 inactive
O=C(c1cc(-c2ccccc2)nc2ccccc12)N1CCC2(CC1)OCCO2	none (no result: HIV Env fusion, FN deposit inh)
Nc1c(C(=O)NCCc2ccccc2)c2nc3ccccc3nc2n1CCN1CCOCC1	none (no result: Ecoli rRNA inh, HIV Env fusion, DENV2 CPE, FN deposit inh)
